According to paper PMC4009363 (Nature chemical biology, 2013):
Read-outs that look alike come from different tables or passages of the source.

Experiments:
LSCe cells [1] = test: Mevalonate rescue of lovastatin treatment in LSCe/OP9 co-culture; format: cell-based, mouse; settings: 2 mM mevalonate, 1 μM lovastatin, OP9 stroma
Summary of the method: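 GFP⁺ OP9 stroma (13,500 per well) was plated on gelatin-coated 96-well plates. After 24 h, 2,000 sorted mouse LSCe cells were added. About 24 h later, 2 mM mevalonolactone and/or 1 μM lovastatin were added together, at constant DMSO (0.2% final). After 3 days, medium was fully changed and reagents were re-added.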

LSCe cells [2] = test: LSCe cell co-culture cobblestone area; format: cell-based, mouse; settings: for selective inhibition of LSCe cells relative to normal HSPCs: co-culture; for validated hit from the screen: inhibits LSCe cells relative to normal HSPCs, no significant stromal toxicity; for EC50: read-out: EC50 for LSCe cells in co-culture (cobblestone area formation), MLL-AF9 LSCe cells in co-culture with stroma
MOZ-TIF2 LSCe cells = test: MOZ-TIF2 LSCe cell co-culture with BMSCs; format: cell-based; settings: Mus musculus, BMSC, read-out: EC50, MOZ-TIF2 LSCe cells in co-culture
LSCe cells and HSPCs = settings: mixed cultures exposed ex vivo 48 hours to 5 μM lovastatin; relative to DMSO
[3] = system: patient-derived, primary human leukemia cells; test: Human CAFC assay, patient-derived leukemia cells on MS-5 stroma; format: cell-based; settings: lovastatin: treated 6 days, assessed at 5 weeks (2 weeks for FLT3-ITD)
Summary of the method: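 CD34-enriched cells from bone marrow/peripheral blood of AML patients (presentation or relapse) seeded on MS-5 mouse stroma (20,000/well, 96-well, plated 1 day earlier, 37°C/5% CO₂). Seeding density set for one cobblestone per control well at 5 weeks. Medium: α-MEM, 12.5% FCS, 12.5% horse serum, monothioglycerol, 1 µM hydrocortisone, 20 ng/ml human IL-3. Test compound added next day (0.2% DMSO final) for 6 days, then rinsed and refed; half media change at 3 weeks. Score: fraction of replicate wells with ≥6 tightly packed cells beneath stroma.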

[4] = system: normal HSPC (CD34+ cells from umbilical cord blood); test: Human CAFC assay, normal CD34+ cord blood cells on MS-5 stroma; format: cell-based; settings: treated 6 days, assessed at 5 weeks
murine AML cell lines = test: Murine myeloid cell line viability; format: cell-based; settings: Mus musculus, 72 h, read-out: EC50 against murine AML cell lines
[5] = system: dsRed+ LSCe cells and GFP+ HSPCs; test: Admixed LSCe cells and HSPCs co-cultured with primary BMSCs, direct treatment; format: cell-based, mouse; settings: 200 nM lovastatin, assessed 5 days later
Summary of the method: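 Primary BMSC monolayers from C57BL/6 mice plated in 384-well format. 3 days later, 800 dsRed⁺ LSCe cells and 1600 GFP⁺ HSPCs (UbiquitinC-GFP mice) added. Test compound or DMSO added 24 h later and incubated 5 days. Wells imaged in dsRed and GFP channels at 10x; total cell area per well quantified for each channel. Mean ± SEM of quadruplicates, two independent experiments.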

[6] = system: human AML cell lines (U937, THP-1, NOMO-1, SKM-1, NB4, and OCI-AML3); test: Human AML cell line viability screen; format: cell-based; settings: for EC50: Homo sapiens
LSCe cells [7] = test: Limiting dilution syngeneic transplantation of ex vivo treated LSCe co-cultures; design: species or system mouse; settings: 500 to 10,000 LSCe cells, 24-hour ex vivo exposure to 5 μM lovastatin in co-culture with BMSCs
normal HSPCs = test: HSPC co-culture on primary bone marrow stromal cells; format: cell-based, mouse
Summary of the method: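 Normal mouse HSPCs (400 per well) were plated in 384-well format on primary CD105⁺ bone-marrow stromal cells and held at 33°C/5% CO₂. The stroma was isolated from GFP-transgenic or wild-type C57BL/6 mice by anti-CD105 magnetic-bead selection and grown 2–3 days at 33°C before use. Test compound was run at 8–12 concentrations in duplicate, with a cytotoxic control at 22 μM.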

[8] = system: dsRed+ LSCe cells and GFP+ HSPCs; test: BMSC stromal pretreatment with admixed LSCe cells and HSPCs; format: cell-based, mouse; settings: bone marrow stromal cells pretreated for 3 days
Summary of the method: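 Wild-type C57BL/6 BMSC monolayers (384-well) treated with test compound for 3 days at 33°C/5% CO₂, then rinsed twice with PBS. 1200 GFP⁺ HSPCs (UbiquitinC-GFP mice) and 1200 dsRed⁺ LSCe cells plated together onto them. 5 days later, wells imaged at 10x in dsRed and GFP channels; total cell area per channel per well quantified. Mean ± SEM of quadruplicates.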

LSCe cells [9] = test: Gene-expression profiling of LSCe cells with GSEA; format: cell-based, mouse; settings: 5 μM, 6 hours, in suspension
Summary of the method: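 250,000 LSCe cells per sample exposed to test compound or DMSO (n = 5 and 2, respectively) for 6 h in suspension in IMDM, 10% FBS, 1% Pen-Strep. RNA extracted, amplified, and hybridized to Illumina MouseRef-8 v2.0 Expression BeadChips.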

[10] = system: OP9 or BMSC stromal cells; test: Stromal toxicity screen; format: cell-based, mouse; settings: stroma pretreatment
Summary of the method: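 OP9 (6,750/well) or primary BMSC (2,000/well) stromal cells plated in 384-well plates. After 24 h, test compound added at 8 concentrations; incubated 72 h at 37°C/5% CO₂. Viability read by CellTiter-Glo ATP luminescence. Toxicity called when mean signal fell 3 SD (BMSC) or 5 SD (OP9) below DMSO control at concentrations below 20 μM.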

[11] = system: LSCe cells on pretreated OP9 stroma; test: Stromal pretreatment screen; format: cell-based, mouse
FLT3-mutated AML = settings: cited from earlier work
AML = settings: phase 1 clinical trial in AML; cited from earlier work

Compound: CC(O)(CCO)CC(=O)O (centres unmarked) [mevalonate]
- rescue of the anti-leukemia effects of lovastatin (LSCe cells [1]): fully rescued

Compound: CC(C)c1c(C(=O)Nc2ccccc2)c(-c2ccccc2)c(-c2ccc(F)cc2)n1CC[C@@H](O)C[C@@H](O)CC(=O)O [atorvastatin]
- selective inhibition of LSCe cells relative to normal HSPCs (LSCe cells [2]): selectively inhibited LSCe cells relative to normal HSPCs

Compound: C=C1C(=O)O[C@H]2[C@H]1CC/C(C)=C/CC[C@@]1(C)O[C@@H]21 [parthenolide]
- validated hit from the screen (LSCe cells [2]): among the 155 validated hits

Compound: CC1=C(O)C(=O)C=C2C1=CC=C1[C@@]2(C)CC[C@@]2(C)[C@@H]3C[C@](C)(C(=O)O)CC[C@]3(C)CC[C@]12C [celastrol]
- validated hit from the screen (LSCe cells [2]): among the 155 validated hits

Compound: CC[C@H](C)C(=O)O[C@H]1C[C@@H](C)C=C2C=C[C@H](C)[C@H](CC[C@@H]3C[C@@H](O)CC(=O)O3)[C@H]21 [lovastatin]
- EC50 (MOZ-TIF2 LSCe cells): < 250 nM
- survival of transplanted mice (LSCe cells and HSPCs): survived substantially longer
- activity against patient-derived primary human leukemia cells (cobblestone area formation) [3]: inhibited cobblestone area formation for all 6 patient-derived AML samples
- inhibition of normal HSPC cobblestone area formation [4]: no inhibition
- EC50 (LSCe cells [2]): ~200 nM
- EC50 (murine AML cell lines): > 2000 nM
- relative inhibition of admixed LSCe cells and HSPCs [5]: selectively inhibited the dsRed^+ leukemia cells while sparing the GFP^+ HSPCs
- EC50 ([6]; read-out: EC50 against human AML cell lines): > 2000 nM
- leukemia development after transplantation (LSCe cells [7]): only one animal in the lovastatin group developed leukemia by 11.5 weeks
- toxicity to normal HSPCs (normal HSPCs; concentrations as high as 20 μM, co-culture with BMSCs): no apparent toxicity

Compound: COCc1c(C(C)C)nc(C(C)C)c(/C=C/[C@@H](O)C[C@@H](O)CC(=O)O)c1-c1ccc(F)cc1 [cerivastatin]
- selective inhibition of LSCe cells relative to normal HSPCs (LSCe cells [2]): selectively inhibited LSCe cells relative to normal HSPCs

Compound: CCCCc1ccc2[nH]c(NC(=O)OC)nc2c1 [parbendazole]
- EC50 ([6]; read-out: EC50, AML cell line viability): < 625 nM

Compound: CC1(C)C(C(=O)Nc2ccc(S(=O)(=O)c3ccc(NC(=O)C4C(C)(C)C4(C)C)cc3)cc2)C1(C)C [BRD7116]
- relative inhibition of LSCe cells and HSPCs on pretreated stroma [8]: preferentially inhibited the LSCe cells compared to HSPCs
- transcriptional changes (GSEA) (LSCe cells [9]): induced transcriptional changes consistent with myeloid differentiation
- activity against patient-derived primary human leukemia cells (cobblestone area formation) [3]: showed activity
- EC50 (LSCe cells [2]): 200 nM
- inhibition of AML cell lines ([6]; at 20 μM): ~ 50%
- stromal cell viability (CellTiter-Glo) [10]: without evidence of altered stromal cell viability
- change in stromal morphology [11]: not accompanied by an obvious change in stromal morphology
- activity against normal HSPCs (normal HSPCs; co-cultured on primary BMSC stroma): limited activity

Compound: CC[C@H](C)C(=O)O[C@H]1C[C@H](O)C=C2C=C[C@H](C)[C@H](CC[C@@H](O)C[C@@H](O)CC(=O)O)[C@H]21 [pravastatin]
- scoring in LSCe co-culture assay (LSCe cells [2]): did not score
- scoring in model of FLT3-mutated AML (FLT3-mutated AML): did not score
- anti-leukemia effect in patients (AML): preliminary evidence of an anti-leukemia effect

Compound: CCC(C)(C)C(=O)O[C@H]1C[C@@H](C)C=C2C=C[C@H](C)[C@H](CC[C@@H]3C[C@@H](O)CC(=O)O3)[C@H]21 [simvastatin]
- selective inhibition of LSCe cells relative to normal HSPCs (LSCe cells [2]): selectively inhibited LSCe cells relative to normal HSPCs

Compound: Cc1c(C)c2c(c(C)c1O)CCC(C)(COc1ccc(CC3SC(=O)NC3=O)cc1)O2 (centres unmarked) [troglitazone]
- sensitivity of AML cell lines ([6]; concentrations as high as 35 μM): none of the AML cell lines tested was sensitive
- change in stromal morphology [11]: dose-dependent adipocytic change in the stroma

Compound: CC(C)c1nc(N(C)S(C)(=O)=O)nc(-c2ccc(F)cc2)c1/C=C/[C@@H](O)C[C@@H](O)CC(=O)O [rosuvastatin]
- selective inhibition of LSCe cells relative to normal HSPCs (LSCe cells [2]): selectively inhibited LSCe cells relative to normal HSPCs

Compound: CC(C)n1c(/C=C/C(O)CC(O)CC(=O)O)c(-c2ccc(F)cc2)c2ccccc21 (centres unmarked) [fluvastatin]
- selective inhibition of LSCe cells relative to normal HSPCs (LSCe cells [2]): selectively inhibited LSCe cells relative to normal HSPCs
